From PubChem BioAssay
Rows were chosen to be rich in hits. Some 1.9% of all compounds tested hit in one or more screens of this group.
MC4R antagonist: MC4R antagonists of cAMP signaling, primary screen, cell-based, TR-FRET, antagonist arm of biased-ligand search. Melanocortin receptor 4 (Homo sapiens), P32245. MC4R-expressing cells, MTII-stimulated cAMP, LANCE TR-FRET. inhibition, % at 6.5 µM. 360,000 tested, 0.48% active;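 active = inhibition above its plate's cutoff, the mean of tested wells on that plate plus 3 SD, cut at about 29% in these data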
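material = U2OS cells stably expressing human melanocortin 4 receptor (MC4R) | also added = Melanotan II challenge | dosing = single nominal compound dose of 6.5 µM | detection = TR-FRET with Eu-cAMP and labeled anti-cAMP, 671 nm | replication = singlicate | timing = compound 30 min, challenge 1 h, detection 1 h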
NTR1 ag: agonists of human NTR1, primary screen, imaging, U2OS cells, beta-arrestin-GFP, high content. AID 493036, 2011. 330,000 tested, 0.17% active. activation, % at 20 µM. Neurotensin receptor type 1 (Homo sapiens), P30989. NTR1-U2OS beta-arrestin-GFP spot imaging, agonist mode;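 active = activation at or above 40% of the spot to cytoplasm intensity ratio, with at least 20 cells analyzed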
MC4R barr agon: MC4R agonists recruiting beta-arrestin, primary screen, cell-based, luminescence, agonist arm of biased-ligand search. Melanocortin receptor 4 (Homo sapiens), P32245. U2OS MC4R beta-arrestin complementation; percent of melanotan II response, DMSO zero. activation, % at 8.9 µM. 360,000 tested, 0.98% active. AID 540308, 2011;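 active = activation above a per-plate cutoff, the mean activation of sample wells on that plate plus 3 SD, cut at about 8% in these data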
NOD2 RIPK2 PPI: NOD2-RIPK2 binding disruptors in cells, primary screen, fluorescence, CHO cells, BLA complementation; Receptor-interacting serine/threonine-protein kinase 2 (Homo sapiens), O43353; CCF4 ratio; inhibition, % at 4.98 µM; 360,000 tested, 0.38% active; AID 624267, 2012; in the data active = inhibition above about 21%
TLR4 MyD88 comp: inhibitors of TLR4-MyD88 association in cells, primary screen, cell-based, HeLa CL3-4, BLA complementation, FRET ratio | Toll-like receptor 4 (Homo sapiens) + Myeloid differentiation primary response protein … | HeLa CL3-4 TLR4/MyD88 BLA complementation | inhibition, % at 8.4 µM | 200,000 tested, 0.18% active | AID 861, 2007; in the data active = inhibition above about 25%
Target sequence (O00206 whole entry, looked up): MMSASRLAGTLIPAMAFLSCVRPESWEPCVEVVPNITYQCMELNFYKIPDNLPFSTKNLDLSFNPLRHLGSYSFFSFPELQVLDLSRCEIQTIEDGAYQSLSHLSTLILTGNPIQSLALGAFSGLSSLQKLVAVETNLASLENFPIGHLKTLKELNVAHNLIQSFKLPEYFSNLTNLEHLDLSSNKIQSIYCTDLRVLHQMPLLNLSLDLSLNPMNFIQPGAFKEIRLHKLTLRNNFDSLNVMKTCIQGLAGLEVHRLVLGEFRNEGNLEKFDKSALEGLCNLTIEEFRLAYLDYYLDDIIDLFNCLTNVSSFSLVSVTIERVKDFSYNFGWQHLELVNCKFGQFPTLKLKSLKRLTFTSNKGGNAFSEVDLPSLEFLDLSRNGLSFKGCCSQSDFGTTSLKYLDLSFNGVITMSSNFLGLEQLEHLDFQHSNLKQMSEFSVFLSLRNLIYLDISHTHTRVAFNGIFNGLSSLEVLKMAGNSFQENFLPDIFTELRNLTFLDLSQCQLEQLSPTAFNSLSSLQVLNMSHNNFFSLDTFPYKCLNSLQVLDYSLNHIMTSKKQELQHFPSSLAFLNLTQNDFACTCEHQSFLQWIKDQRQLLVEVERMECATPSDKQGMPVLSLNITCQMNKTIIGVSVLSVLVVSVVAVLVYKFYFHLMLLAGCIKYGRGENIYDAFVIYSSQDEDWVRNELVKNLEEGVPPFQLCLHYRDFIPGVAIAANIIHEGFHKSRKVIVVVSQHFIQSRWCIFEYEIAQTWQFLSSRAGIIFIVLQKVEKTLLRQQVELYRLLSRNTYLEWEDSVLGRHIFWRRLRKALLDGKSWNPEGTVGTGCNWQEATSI
Target sequence (Q99836 whole entry, looked up): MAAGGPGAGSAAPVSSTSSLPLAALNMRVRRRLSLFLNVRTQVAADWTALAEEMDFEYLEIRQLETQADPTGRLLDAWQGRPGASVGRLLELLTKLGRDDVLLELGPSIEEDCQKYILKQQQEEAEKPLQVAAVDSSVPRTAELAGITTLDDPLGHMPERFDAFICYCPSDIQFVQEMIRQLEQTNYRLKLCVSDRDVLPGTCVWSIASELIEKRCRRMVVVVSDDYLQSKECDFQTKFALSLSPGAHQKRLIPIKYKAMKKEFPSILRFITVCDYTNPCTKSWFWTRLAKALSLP
TLR9-MyD88 block: inhibitors of TLR9-MyD88 association in cells, primary screen, cell-based, CHO, BLA complementation, fluorescence. CCF4 FRET ratio. AID 504734, 2011. inhibition, % at 4.98 µM. Toll-like receptor 9 (Homo sapiens) + Myeloid differentiation primary response protein …. 340,000 tested, 0.21% active;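 active = inhibition above the mean over all tested compounds plus 3 SD, cut at about 21% in these data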
Numbers stand for hits; 0 = inactive; - = no result shown.

SMILES	MC4R antagonist	NTR1 ag	MC4R barr agon	NOD2 RIPK2 PPI	TLR4 MyD88 comp	TLR9-MyD88 block
O=C(Cn1nnc(-c2ccccc2NC(=O)c2ccccc2F)n1)NCc1ccco1	0	0	0	0	0	0
CCN(CC(=O)Nc1c(F)cccc1F)C(=O)Cc1csc(-c2ccc(OC)c(OC)c2)n1	0	0	0	0	-	0
CCC(=O)c1c[nH]c(C(=O)N2CCOCC2)c1	0	0	0	0	-	0
COc1ccc(-c2oc3c4c2C(=O)OCCOC4CCC3)cc1 (stereo not drawn)	-	-	-	0	-	-
O=C(CSc1ccc(-c2ccc(-n3cccn3)cc2)nn1)Nc1ccccc1F	0	0	11	0	-	0
Cc1nc([N+](=O)[O-])c(Br)n1CC(=O)c1ccc2ccccc2c1	0	0	0	21.9	0	0
O=C(NCc1ccccc1)C(c1ccccc1)N(C(=O)c1csnn1)c1ccccc1 (stereo not drawn)	0	0	0	0	-	0
Cn1c(SCC(=O)Nc2ccccc2)nnc1-c1ccc(NC(=O)CCc2ccccc2)cc1	0	0	9.3	0	0	0
CCN1CCN(Cc2ccc(NC(=O)c3ccc(C)c(NC(=O)c4cncc(-c5cccs5)c4)c3)cc2C(F)(F)F)CC1	0	-	0	29	-	0
CCCCCCOC(=O)CCc1c(C)nc(N)[nH]c1=O	0	0	0	0	0	0
COc1cccc(-c2cc(C(=O)Nc3cc(C)on3)no2)c1	0	0	8.5	0	0	0
COc1cc(NC(=O)COc2c(C)cc(C)cc2[N+](=O)[O-])c(OC)cc1Cl	0	0	8.4	0	0	0
CCOC(=O)c1csc(N/N=C2\CCc3ccccc32)n1	0	0	0	0	-	0
N#Cc1ccc(/C=C/C(=O)c2ccccc2)cc1	0	61	0	0	-	0
C=CCNC(=O)c1c(N)n(-c2ccc3c(c2)OCO3)c2nc3ccccc3nc12	0	0	8.7	0	0	0
CCn1c(CCCOc2ccc(Cl)cc2Cl)nnc1SCC(=O)Nc1cccc(F)c1	0	0	9.8	0	0	0
COc1ccc(NC(=O)CCn2c(=S)[nH]c3ccccc3c2=O)cc1	0	0	8.6	0	-	0
Cc1nn(CCO)c2nc(-c3cccs3)cc(C(F)(F)F)c12	0	0	8.5	0	0	0
CCOc1ccc(NC(=O)NCCCCc2ccccc2)cc1	0	0	9.0	0	-	0
N#Cc1ccc(C#Cc2ccc3oc4ccccc4c(=O)c3c2)cc1	0	0	0	0	-	0
Cc1ccc(C)c(-c2nn(-c3cc(N4CCN(CCO)CC4)ccc3[N+](=O)[O-])c(=O)c3ccccc23)c1	0	0	0	22	0	0
C=C(C)C(O)CC/C(C)=C/Cc1c(O)ccc(C(=O)/C=C/c2ccc(O)cc2)c1O (stereo not drawn)	0	0	9.6	0	-	0
N#C/C(=C\c1ccc(N2CCOCC2)o1)C(=O)Nc1ccc(O)cc1	0	0	0	0	0	-
C=C(CN(C)C)C(=O)c1cc(C)ccc1C	47	-	0	45	-	0
Clc1ccc(OCc2nn3c(-c4ccccc4)nnc3s2)c(Cl)c1	0	0	8.9	0	0	0
SMILES	MC4R antagonist	NTR1 ag	MC4R barr agon	NOD2 RIPK2 PPI	TLR4 MyD88 comp	TLR9-MyD88 block
O=C1CN(S(=O)(=O)c2ccc(Cl)cc2)c2ccccc2N1	0	0	0	0	-	0
COc1ccc(C)cc1S(=O)(=O)N1CCCC(C(=O)N2CCN(c3ccccc3)CC2)C1 (stereo not drawn)	0	0	0	0	-	0
O=C1c2cccc([N+](=O)[O-])c2C(=O)N1C1CCCCC1	0	0	0	0	-	0
O=C(NCC(c1ccco1)N1CCN(c2ccc(F)cc2)CC1)OCc1ccccc1 (stereo not drawn)	0	0	8.3	0	0	0
COc1cc(NC(=O)c2cc(-c3ccc4c(c3)OCO4)on2)cc(OC)c1OC	0	0	8.8	0	-	0
O=[N+]([O-])c1ccc(Nc2ccccc2)c2nonc12	0	0	0	0	-	0
O=C(c1ccc(S(=O)(=O)c2ccccc2)cc1)N1CCc2ccccc2C1	0	0	0	0	0	0
NC(=O)c1ccsc1NC(=O)c1ccc(S(=O)(=O)N2CCCC2)cc1	0	0	0	0	0	0
Cc1ccc(NC(=O)COC(=O)C2CCC2)cc1S(=O)(=O)N1CCCCC1	0	0	0	0	-	0
CN(N=Nc1ccc([N+](=O)[O-])cc1)c1ccccc1	0	0	8.3	0	0	0
COc1ccc(Cl)c(-c2cc(C(=O)NCc3ccc(C(F)(F)F)cc3)[nH]n2)c1	0	-	9.5	0	-	-
Cc1ccc(C(=O)OC(C(=O)Nc2ccc(Cl)cc2C(F)(F)F)c2ccccc2)cc1 (stereo not drawn)	0	0	9.5	0	0	0
CCc1ccc2cccc3c2c1N=CN3C	0	0	0	0	-	0
COC(=O)c1ccc(NC(=O)CN(C)S(=O)(=O)c2ccc(OC)c(C)c2)cc1	0	0	8.3	0	0	0
Cc1ccc(-c2nc(CS(=O)CC(=O)NCCCc3ccccc3)c(C)o2)cc1 (stereo not drawn)	0	0	0	0	-	0
CCCCNC(=O)c1ccc(/C=C2\Oc3ccccc3N(C)C2=O)cc1	0	0	9.2	0	0	0
CC1(C(=O)NCc2ccco2)Cc2c(-c3ccccc3)ccnc2O1 (stereo not drawn)	0	-	0	0	-	-
CCCCN1C(=O)C(=O)NC[C@@H]1CC1CCCCC1	-	-	-	0	-	-
CCN1CCN(Cc2ccc(NC(=O)c3ccc(C)c(NC(=O)c4nccn4C)c3)cc2C(F)(F)F)CC1	0	0	0	0	-	0
CC1CCCCN1S(=O)(=O)c1ccc(C(=O)N(CCCN(C)C)c2nc3ccc(Br)cc3s2)cc1 (stereo not drawn)	0	0	8.8	0	-	0
COc1cc(/C=C/C(=O)N2CCN(Cc3ccccc3)CC2)cc(OC)c1OC	0	0	0	0	-	0
COc1ccc2nc(C)cc(Nc3ccc(N4CCN(C)CC4)cc3)c2c1	0	0	0	0	-	0
Cc1cccc(OCC(=O)O/N=C(\N)c2ccc(Cl)cc2)c1	0	0	12	0	0	0
CC(C)Oc1cccc(C(=O)C2CCCN(S(C)(=O)=O)C2)c1 (stereo not drawn)	29	0	0	0	0	0
O=C(c1ccc2c(c1)OCO2)N1CCN(S(=O)(=O)c2ccc(Br)cc2Cl)CC1	0	0	0	0	-	0
